Only some compounds are listed: those with a hit (about 2.7% of all), similar ones and a draw of the others.
ASAP1 inh: inhibitors of human ASAP1 ArfGAP activity, primary screen, biochemical, fluorescence polarization; Arf-GAP with SH3 domain, ANK repeat and PH domain-containing protein 1 (Homo sapiens), …; ASAP1-stimulated ARF1 GTP hydrolysis, GDP FP detection; inhibition, % at 16.5 µM; actives 0.19% (n = 360,000); in the data active means inhibition above about 25%;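 further: 0% = vehicle with enzyme and substrate and 100% = no enzyme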
pPAFAH inh: pPAFAH enzyme inhibitors, primary screen, biochemical, fluorescence polarization, human. actives 1.5% (n = 330,000). inhibition, % at 3.39 µM. recombinant pPAFAH, FP-rhodamine probe fluorescence polarization;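 active means inhibition above the mean inhibition across the screen plus 3 SD, cut at about 25% in these data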;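 further: inhibitors block binding of the rhodamine activity-based probe so polarization drops; 0% = enzyme with DMSO and 100% = wells lacking pPAFAH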
ARFGAP1 inh: inhibitors of rat ARFGAP1 GAP activity, primary screen, biochemical, fluorescence polarization, GDP tracer; inhibition, % at 16.5 µM; ADP-ribosylation factor GTPase-activating protein 1 (Rattus norvegicus), Q62848; Arfgap1-stimulated ARF1 GTP hydrolysis, GDP FP detection; actives 0.26% (n = 360,000);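 active means inhibition above a per-plate limit, mean inhibition of low control wells plus 3 SD, cut at about 25% in these data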;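 further: 0% = DMSO wells with enzyme and 100% = wells lacking Arfgap1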
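System: truncated rat Arfgap1 GAP domain / Benchmarks: high control wells lacking Arfgap1, low control full reaction with DMSO / Times: compound-enzyme preincubation 20 min, reaction 120 min, detection 60 min, 25 °C / Repeats: one replicate per compound / Also added: human ARF1(Δ1-17)-GTP substrate / Measured by: Tracer-displacement fluorescence polarization with EDTA stop, 620/688 nm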
PAFAH2 FP inh: PAFAH2 enzyme inhibitors, primary screen, biochemical, fluorescence polarization, human; actives 0.99% (n = 340,000); recombinant PAFAH2, FP-rhodamine activity probe; AID 492956, 2010; inhibition, % at 3.39 µM;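 active means inhibition above the mean over all tested compounds plus 3 SD, cut at about 30% in these data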;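 further: inhibitors block probe labeling of enzyme so polarization drops; 0% = enzyme with DMSO and 100% = wells lacking PAFAH2 protein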
PAFAH1B2 FP inh: PAFAH1B2 enzyme inhibitors, primary screen, biochemical, fluorescence polarization, human; actives 1.2% (n = 340,000); AID 492953, 2010; recombinant PAFAH1B2, FP-rhodamine activity probe; Platelet-activating factor acetylhydrolase IB subunit alpha2 (Homo sapiens), P68402; inhibition, % at 3.39 µM;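 active means inhibition above the mean of all tested compounds plus 3 SD, cut at about 24% in these data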;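 further: 0% = enzyme with DMSO and 100% = wells lacking PAFAH1B2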
Target sequence (P68402 whole entry, looked up): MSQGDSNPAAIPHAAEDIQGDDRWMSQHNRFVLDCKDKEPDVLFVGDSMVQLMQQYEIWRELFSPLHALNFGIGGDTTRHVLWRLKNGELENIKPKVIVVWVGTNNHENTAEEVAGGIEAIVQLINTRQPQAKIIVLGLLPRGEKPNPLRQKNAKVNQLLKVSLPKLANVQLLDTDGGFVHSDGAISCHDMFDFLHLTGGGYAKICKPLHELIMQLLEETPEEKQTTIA
PAFAH1B3 FP inh: PAFAH1B3 enzyme inhibitors, primary screen, biochemical, fluorescence polarization, human | actives 0.28% (n = 340,000) | AID 492972, 2010 | Platelet-activating factor acetylhydrolase IB subunit alpha1 (Homo sapiens), Q15102 | recombinant PAFAH1B3, FP-rhodamine probe | inhibition, % at 3.39 µM;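 active means inhibition above the screen-wide average of all tested compounds plus 3 SD, cut at about 25% in these data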;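 further: 0% = enzyme with DMSO only and 100% = wells lacking PAFAH1B3 protein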
Target sequence (Q15102 whole entry, looked up): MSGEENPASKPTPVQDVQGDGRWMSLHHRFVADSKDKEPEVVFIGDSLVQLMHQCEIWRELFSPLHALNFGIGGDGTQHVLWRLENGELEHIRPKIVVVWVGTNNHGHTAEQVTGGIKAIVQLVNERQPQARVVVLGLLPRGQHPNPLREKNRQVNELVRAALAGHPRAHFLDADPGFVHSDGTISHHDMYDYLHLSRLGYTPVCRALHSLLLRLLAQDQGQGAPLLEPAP
pPAFAH confirm: pPAFAH (PLA2G7) enzyme inhibitors, confirmation, biochemical, fluorescence polarization, human; shares compounds with pPAFAH inh; recombinant pPAFAH, FP-Rh probe fluorescence polarization; inhibition, % at 3.39 µM; actives 72% (n = 2,300); AID 463230, 2010;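 active means mean inhibition of the triplicate above the hit cutoff set for the earlier primary screen, cut at about 25% in these data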;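 further: 0% = enzyme with DMSO and 100% = wells lacking pPAFAH enzyme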
The depositor's hits bear a star; . = no result shown.

SMILES	ASAP1 inh	pPAFAH inh	ARFGAP1 inh	PAFAH2 FP inh	PAFAH1B2 FP inh	PAFAH1B3 FP inh	pPAFAH confirm
CC(CNC(=O)[C@@H](Cc1ccccc1)NC(=O)[C@H]1O[C@@H](n2cnc3c(=O)[nH]c(N)nc32)[C@H](O)[C@@H]1O)c1ccccc1 (stereo partly drawn)	-6.3	.	-4.8	.	.	.	.
CC(OC(=O)CCCN=C1NS(=O)(=O)c2ccccc21)C(=O)N(C)c1ccccc1 (stereo not drawn)	-1.8	68.0*	2.2	0.9	-0.7	5.5	0.2
CCOC(=O)C1CCN(CC(O)COCc2ccc(Cl)cc2)CC1 (stereo not drawn)	6.5	3.3	14.2	0.5	2.6	1.4	.
CCN(CC)S(=O)(=O)c1cccc(C(=O)N/N=C/c2cc(OC)c(O)c(OC)c2)c1	11.0	6.8	1.2	2.2	6.3	-4.9	.
Cc1ccc(C(=O)CCC(=O)OCC(=O)Nc2cc(S(=O)(=O)N(C)C)ccc2C)cc1	6.2	.	0.7	.	.	.	.
COc1cc(C2C(C#N)=C(N)OC3=C2C(=O)CCC3)c([N+](=O)[O-])cc1OC (stereo not drawn)	12.8	38.2*	4.0	25.9	12.1	26.8*	11.0
CC(C)N(C(=O)[C@H]1C[C@H](CC(=O)NCC23CC4CC(CC(C4)C2)C3)C(=O)N2CCc3c([nH]c4cc(CCC(=O)N(C)C)ccc34)[C@]12C)C(C)C	0.9	45.0*	2.2	-2.6	5.2	4.6	32.5*
Cc1ccc(OCC(=O)N/N=C/C=C/c2ccco2)cc1	-9.0	51.1*	-3.8	8.9	-2.4	-0.6	17.1
CCCCCCC(=O)N=Nc1c(O)[nH]c2ccc([N+](=O)[O-])cc12	-8.0	5.7	6.4	-1.8	1.2	8.2	.
N#Cc1c(NCCCO)nc(-c2ccccc2)c2c1CCCC2	-1.9	35.5*	8.3	-2.4	8.4	2.0	14.7
O=C(O)C1Nc2c(O)cc(Cl)c([N+](=O)[O-])c2C2C=CCC12 (stereo not drawn)	21.7	90.0*	-4.2	76.5*	50.8*	63.3*	38.6*
CC(C)(C)c1nc2scc(-c3ccc(Br)cc3)c2c(=O)o1	-7.3	0.7	-2.8	5.2	0.4	11.0	.
OCCC1CN(Cc2c(F)cccc2Cl)CCN1C1CCCC1 (stereo not drawn)	-8.9	-0.3	5.3	7.1	1.6	3.6	.
O=C(C(=O)N1CCN(S(=O)(=O)c2cccc(C(F)(F)F)c2)CC1)c1cccc(C(F)(F)F)c1	5.2	.	6.3	.	.	.	.
COC(=O)c1ccc(C(=O)N2CCCC(Nc3ccc(C(C)C)cc3)C2)cc1 (stereo not drawn)	6.2	12.1	7.8	-0.4	15.1	6.9	.
CC(C)=CCc1c(O)cc2oc3c(CC=C(C)C)c(O)c(O)c(CC=C(C)C)c3c(=O)c2c1O	10.8	59.4*	14.0	-15.5	11.4	29.9*	56.4*
Cc1ccnc(NCc2ccccc2O)c1	0.4	41.3*	-3.7	4.0	0.7	7.5	0.9
CC1=C(C(=O)OCCCBr)C(c2ccc3c(c2)OCO3)NC(=O)N1 (stereo not drawn)	.	42.8*	.	3.6	-4.7	-0.6	5.6
CC1=C(C(=O)N(C(C)C)C(C)C)CC(CC(=O)NCc2cccs2)C(=O)N1Cc1ccccc1 (stereo not drawn)	-5.4	.	5.7	.	.	.	.
O=C(O)c1ccc(N/N=C/c2ccc(-c3ccccc3Cl)o2)cc1	-7.5	45.5*	-6.3	7.2	1.8	8.2	16.0
CCOC(=O)[C@@H]1CSCCS(=O)(=O)N1C(=O)[C@H](CCSC)NC(=O)OC(C)(C)C	-6.5	.	10.0	.	.	.	.

Screens deposited in PubChem BioAssay by The Scripps Research Institute Molecular Screening Center.
